Measured values from ChEMBL document CHEMBL1144865, “N-aminoimidazole derivatives inhibiting retroviral replication via a yet unidentified mode of action” (J Med Chem, 2003).

What was measured:
[1] = system: Simian immunodeficiency virus; experiment: Concentration required to inhibit the viral (SIV mac251) cytopathic effect by 50% in MT-4 cells.; type: functional, organism-based, MT4; conditions: Simian immunodeficiency virus, mac251, MT4
How it was run: (§1)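 Virus-infected MT-4 cells cultured with serial compound dilutions; viability measured 5 days after infection by MTT tetrazolium colorimetric read-out. The value is the concentration protecting 50% of cells from viral cytopathic effect. Averages ± SD from at least two independent experiments. HIV-2 and SIV stocks came from infected MT-4 culture supernatants.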

[2] = system: Human immunodeficiency virus 1; experiment: Concentration required to inhibit the viral (HIV-1 IIIB strain) cytopathic effect by 50% in MT-4 cells.; type: functional, organism-based; conditions: Human immunodeficiency virus 1, MT4; how it was run: as §1
[3] = system: Human immunodeficiency virus 2; experiment: Concentration required to inhibit the viral (HIV-2 ROD) cytopathic effect by 50% in MT-4 cells.; type: functional, organism-based, MT4; conditions: Human immunodeficiency virus 2, MT4; how it was run: as §1
[4] = system: MT4; experiment: Concentration that reduced the MT-4 cell viability by 50%.; type: functional, Homo sapiens; conditions: Homo sapiens, MT4
How it was run: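 Mock-infected MT-4 cells, run in parallel with the antiviral assay, were exposed to compound. Viability on day 5 was read by MTT colorimetry. The value is the concentration lowering viability by 50%. Averages ± SD from at least two independent experiments.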

[5] = system: Human immunodeficiency virus 1; experiment: Concentration required to inhibit the viral (HIV-1 NNRTI resistant strain) cytopathic effect by 50% in MT-4 cells.; type: functional, organism-based; conditions: Human immunodeficiency virus 1, MT4
How it was run: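 MT-4 cells infected with HIV-1(III_B)-derived strain S0561945 (K103N + Y181C RT mutations, NNRTI-resistant). Cultured with varying compound concentrations; viability read on day 5 post-infection by MTT tetrazolium colorimetry. Value is the concentration giving 50% protection against virus-induced cytopathic effect. Cytotoxicity measured in parallel on mock-infected cells at day 5. Averages ± SD from at least two independent experiments.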

[6] = system: Human immunodeficiency virus 1; experiment: Concentration required to inhibit the viral (HIV-1 NL4.3 strain) cytopathic effect by 50% in MT-4 cells.; type: functional, organism-based; conditions: Human immunodeficiency virus 1, MT4; how it was run: as §1

| Compound | IC50 [1] [µM] | IC50 [2] [µM] | IC50 [3] [µM] | CC50 [4] [µM] | IC50 [5] [µM] | IC50 [6] [µM] |
| --- | --- | --- | --- | --- | --- | --- |
| SC1=NC(c2ccccc2)C(c2ccccc2)N1Nc1cccc(Cl)c1 (stereo not drawn) | > 36.3 | > 36.3 | > 36.3 | 36.3 | > 36.3 | > 36.3 |
| SC1=NC2CCCCC2N1Nc1cccc(Cl)c1 (stereo not drawn) | > 126 | > 126 | > 126 | 126 |  | > 126 |
| Cc1cccc(NN2C(S)=NC(C)C2c2cccc(C(=O)O)c2)c1 (stereo not drawn) | > 187 | > 187 | > 187 | 187 |  | > 187 |
| CCC1N=C(S)N(Nc2cccc(C)c2)C1c1ccccc1 (stereo not drawn) | > 53.6 | 17.6 | > 53.6 | 53.6 | ≥ 53.6 | 12.8 |
| CSc1ccc(NN2C(S)=NC(C)C2c2ccccc2)cc1 (stereo not drawn) | > 53 | > 53 | > 53 | 53 |  | > 53 |
| Cc1cc(C)cc(NN2C(S)=NC(C)C2c2ccccc2)c1 (stereo not drawn) | > 194 | 1.03 | > 194 | 194 | > 194 | 0.87 |
| CC1N=C(S)N(Nc2cccc(Cl)c2)C1C(=O)O (stereo not drawn) | > 266 | > 266 | > 266 | 266 |  | > 266 |
| Cc1cccc(Nn2cnc(C)c2C)c1 | > 312 | > 312 | > 312 | 312 |  | > 312 |
| Cc1ncn(Nc2cccc(Cl)c2)c1-c1cccc(C(N)=O)c1 | > 260 | > 260 | > 260 | 260 |  | > 260 |
| Cc1nc(SCc2ccccc2)n(Nc2cccc(Cl)c2)c1-c1ccccc1 | > 39.7 | > 39.7 | > 39.7 | 39.7 |  | > 39.7 |
| COC(=O)C1N=C(S)N(Nc2cccc(Cl)c2)C1C (stereo not drawn) | > 48.8 | > 48.8 | > 48.8 | 48.8 |  | > 48.8 |
| Cc1cc(C)cc(Nn2cnc(C)c2-c2ccccc2)c1 | > 20.4 |  | > 20.4 | 20.4 |  |  |
| Cc1c(-c2ccccc2)nc(S)n1Nc1cccc(Cl)c1 | > 50 | > 50 | > 50 | 50 |  | > 50 |
| COC(=O)c1cccc(-c2c(C)ncn2Nc2cccc(Cl)c2)c1 | > 33.1 | > 33.1 | > 33.1 | 33.1 |  | > 33.1 |
| CC1N=C(S)N(Nc2cc(Cl)ccc2Cl)C1c1ccccc1 (stereo not drawn) | > 147 | > 147 | > 147 | 147 |  | > 147 |
| CCc1ccc(NN2C(S)=NC(C)C2c2ccccc2)cc1 (stereo not drawn) | > 34.5 | > 34.5 | > 34.5 | 34.5 |  | > 34.5 |
| CC1N=C(S)N(Nc2cccc(Cl)c2)C1C (stereo not drawn) | > 259 | > 259 | > 259 | 259 |  | > 259 |
| Cc1nc(S)n(Nc2cccc3ccccc23)c1-c1ccccc1 | 4.68 | 5.55 | 5.1 | 32 | 11.9 | 6.58 |
| Cc1nc(S)n(Nc2ccc(F)cc2)c1-c1ccccc1 | > 220 | > 220 | > 220 | 220 |  | > 220 |
| CC1N=C(S)N(Nc2cccc(Cl)c2)C1c1cccc(C(N)=O)c1 (stereo not drawn) | > 42.2 | > 42.2 | > 42.2 | 42.2 |  | > 42.2 |
| CCc1ncn(Nc2cccc(C)c2)c1-c1ccccc1 | > 27.9 | > 27.9 | > 27.9 | 27.9 |  | > 27.9 |
| COC(=O)c1cccc(C2C(C)N=C(S)N2Nc2cccc(Cl)c2)c1 (stereo not drawn) | > 67.4 | > 67.4 | > 67.4 | 67.4 |  | > 67.4 |
| Cc1cccc(NN2C(S)=NC(C)C2C)c1 (stereo not drawn) | > 360 | > 360 | > 360 | 360 |  | > 360 |
| CC1N=C(S)N(Nc2cccc(Cl)c2)C1c1cccc(C#N)c1 (stereo not drawn) | > 99.4 | ≥ 99.4 | > 99.4 | 99.4 | > 99.4 | 42 |
